Data published in ChEMBL document CHEMBL1147494, “Differentiation of in vitro transcriptional repression and activation profiles of selective glucocorticoid modulators” (Bioorg Med Chem Lett, 2004).

Key:
[1] = target: T1, Progesterone receptor (Homo sapiens) (UniProt P06401); assay: In vitro binding affinity against progesterone receptor
T1 sequence (whole entry): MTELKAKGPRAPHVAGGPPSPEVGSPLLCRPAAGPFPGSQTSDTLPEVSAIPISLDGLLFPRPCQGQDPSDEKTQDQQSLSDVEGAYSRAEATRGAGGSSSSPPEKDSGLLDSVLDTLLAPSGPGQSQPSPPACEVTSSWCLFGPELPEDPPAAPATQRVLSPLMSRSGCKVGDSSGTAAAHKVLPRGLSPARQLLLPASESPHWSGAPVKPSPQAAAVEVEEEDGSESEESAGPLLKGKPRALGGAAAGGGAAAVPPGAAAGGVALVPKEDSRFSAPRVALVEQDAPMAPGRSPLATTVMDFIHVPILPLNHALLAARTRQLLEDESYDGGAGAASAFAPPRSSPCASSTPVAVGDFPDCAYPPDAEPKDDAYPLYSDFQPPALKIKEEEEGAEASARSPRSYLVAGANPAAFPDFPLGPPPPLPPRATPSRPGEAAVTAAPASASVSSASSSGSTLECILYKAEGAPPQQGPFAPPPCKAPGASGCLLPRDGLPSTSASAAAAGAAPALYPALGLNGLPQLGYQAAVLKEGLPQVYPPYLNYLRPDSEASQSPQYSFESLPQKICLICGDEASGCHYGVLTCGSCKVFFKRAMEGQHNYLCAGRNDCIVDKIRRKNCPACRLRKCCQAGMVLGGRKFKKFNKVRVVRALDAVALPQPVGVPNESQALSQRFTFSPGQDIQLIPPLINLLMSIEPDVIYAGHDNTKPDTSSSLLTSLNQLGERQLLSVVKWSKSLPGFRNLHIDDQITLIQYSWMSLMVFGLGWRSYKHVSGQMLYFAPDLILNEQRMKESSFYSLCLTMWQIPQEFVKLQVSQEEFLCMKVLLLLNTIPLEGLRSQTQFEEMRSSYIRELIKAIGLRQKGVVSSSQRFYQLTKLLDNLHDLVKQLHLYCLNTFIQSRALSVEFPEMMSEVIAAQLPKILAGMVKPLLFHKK
In short: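 Competition binding assay against progesterone receptor. Replicates vary by value: single experiments in triplicate; two experiments with triplicate determinations (with standard deviation); or at least three separate experiments in triplicate (mean ± SEM).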

Glucocorticoid receptor [2] = target: T2, Glucocorticoid receptor (Homo sapiens, UniProt P04150); assay: Inhibition of transcriptional activation in CV-1 cells expressing glucocorticoid receptor; assay type: functional, cell-based
T2 sequence (P04150 whole entry): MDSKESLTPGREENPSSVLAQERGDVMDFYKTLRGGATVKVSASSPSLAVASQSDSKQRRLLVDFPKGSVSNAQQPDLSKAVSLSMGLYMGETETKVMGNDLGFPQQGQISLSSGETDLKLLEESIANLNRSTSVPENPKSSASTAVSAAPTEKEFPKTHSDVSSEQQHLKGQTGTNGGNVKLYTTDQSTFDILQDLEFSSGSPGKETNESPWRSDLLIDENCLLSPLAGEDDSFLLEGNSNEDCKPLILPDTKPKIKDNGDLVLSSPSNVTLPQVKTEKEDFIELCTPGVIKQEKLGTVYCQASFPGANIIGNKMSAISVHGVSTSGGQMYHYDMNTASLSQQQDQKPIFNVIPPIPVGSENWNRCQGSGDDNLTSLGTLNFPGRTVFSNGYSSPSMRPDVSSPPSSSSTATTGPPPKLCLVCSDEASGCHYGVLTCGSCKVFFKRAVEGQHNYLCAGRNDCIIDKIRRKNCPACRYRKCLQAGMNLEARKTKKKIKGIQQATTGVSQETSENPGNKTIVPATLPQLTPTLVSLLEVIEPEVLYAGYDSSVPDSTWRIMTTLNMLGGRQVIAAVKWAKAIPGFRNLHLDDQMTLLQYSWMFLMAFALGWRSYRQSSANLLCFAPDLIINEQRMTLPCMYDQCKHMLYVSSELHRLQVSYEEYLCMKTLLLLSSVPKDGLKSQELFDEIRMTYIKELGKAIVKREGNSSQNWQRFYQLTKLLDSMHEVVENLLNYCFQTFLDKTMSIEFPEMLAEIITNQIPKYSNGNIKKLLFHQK

Glucocorticoid receptor [3] = target: T2, Glucocorticoid receptor; assay: Inhibition of transcriptional repression in CV-1 cells expressing glucocorticoid receptor; assay type: functional, cell-based
Cell line [4] = assay: Effective concentration of compound for transcriptional repression of PGE-2 in Human cell native protein assay
Cell line [5] = assay: Efficacy for transcriptional repression of osteocalcin in Human cell native protein assay expressed as percentage of the maximal response of Dexamethasone
Cell line [6] = assay: Effective concentration of compound for transcriptional repression of IL-6 in Human cell native protein assay
Cell line [7] = assay: Efficacy for transcriptional activation of collagenase in Human cell native protein assay expressed as percentage of the maximal response of Dexamethasone; assay type: functional
Cell line [8] = assay: Efficacy for transcriptional […] of PGE-2 in Human cell native protein assay expressed as percentage of the maximal response of Dexamethasone; assay type: functional
Cell line [9] = assay: Effective concentration for transcriptional activation of aromatase in Human cell native protein assay; assay type: functional, cell-based
Cell line [10] = assay: Effective concentration of compound for transcriptional repression of collagenase in Human cell native protein assay
[11] = target: T1, Progesterone receptor (Homo sapiens); assay: Transcriptional activation in cells expressing progesterone receptor isoform B compared to progesterone; assay type: functional
Cell line [12] = assay: Effective concentration of compound for transcriptional activation of TAT in Human cell native protein assay; assay type: functional, cell-based
Cell line [13] = assay: Efficacy for transcriptional activation of TAT in Human cell native protein assay expressed as percentage of the maximal response of Dexamethasone; assay type: functional
Cell line [14] = assay: Efficacy for transcriptional repression of IL-6 in Human cell native protein assay expressed as percentage of the maximal response of Dexamethasone; assay type: functional
Cell line [15] = assay: Efficacy for transcriptional activation of aromatase in Human cell native protein assay expressed as percentage of the maximal response of Dexamethasone; assay type: functional
Progesterone receptor = target: T3, Progesterone receptor (Homo sapiens, UniProt P06401); assay: Inhibition of transcriptional activation in cells expressing progesterone receptor isoform B; assay type: functional
T3 sequence (P06401 whole entry): T1 sequence (whole entry)

Cell line [16] = assay: Effective concentration of compound for transcriptional activation of osteocalcin in Human cell native protein assay; assay type: functional, cell-based

SMILES	Activity [1] [nM]	IC50 (Glucocorticoid receptor [2]) [nM]	IC50 (Glucocorticoid receptor [3]) [nM]	also measured
COc1cccc2c1-c1ccc3c(c1C(C1C=CCCCC1)O2)C(C)=CC(C)(C)N3 (centres undefined)	> 5000			
C=C(C)CC1Oc2cccc(OC)c2-c2ccc3c(c21)C(C)=CC(C)(C)N3 (centres undefined)	> 5000	66	42	
COc1cccc2c1-c1ccc3c(c1C(CC1=CCCCC1)O2)C(C)=CC(C)(C)N3 (centres undefined)	> 5000			
COc1cccc2c1-c1ccc3c(c1C(C/C=C/CO)O2)C(C)=CC(C)(C)N3 (centres undefined)	> 5000	> 5000	150	
COc1cccc2c1-c1ccc3c(c1C(C1/C=C\CCCCC1)O2)C(C)=CC(C)(C)N3 (centres undefined)	> 5000			
COc1cccc2c1-c1ccc3c(c1[C@@H]([C@H]1C=C(C)CCC1)O2)C(C)=CC(C)(C)N3	> 5000	> 5000	440	
COc1cccc2c1-c1ccc3c(c1[C@H]([C@H]1C=C(C)CCC1)O2)C(C)=CC(C)(C)N3	710	40	19	EC50 (Cell line [4]): 35 nM; Efficacy (Cell line [5]): 38%; EC50 (Cell line [6]): 62 nM; Efficacy (Cell line [7]): 89%; Efficacy (Cell line [8]): 95%; EC50 (Cell line [9]): 640 nM; EC50 (Cell line [10]): 32 nM; Efficacy [11]: 13%; EC50 (Cell line [12]): 110 nM; Efficacy (Cell line [13]): 49%; Efficacy (Cell line [14]): 82%; Efficacy (Cell line [15]): 26%
C=C(Br)CC1Oc2cccc(OC)c2-c2ccc3c(c21)C(C)=CC(C)(C)N3 (centres undefined)	> 5000	240	110	
COc1cccc2c1-c1ccc3c(c1[C@H]([C@@H]1C=C(C)CCC1)O2)C(C)=CC(C)(C)N3	430	> 5000	5.8	EC50 (Cell line [4]): 5.4 nM; Efficacy (Cell line [5]): 71%; EC50 (Cell line [6]): 45 nM; Efficacy (Cell line [7]): 97%; Efficacy (Cell line [8]): 95%; EC50 (Cell line [9]): 59 nM; EC50 (Cell line [10]): 3.4 nM; Efficacy [11]: 70%; EC50 (Cell line [12]): 290 nM; Efficacy (Cell line [13]): 67%; IC50 (Progesterone receptor): 14 nM; EC50 (Cell line [16]): 54 nM; Efficacy (Cell line [14]): 90%; Efficacy (Cell line [15]): 43%
COc1cccc2c1-c1ccc3c(c1C(C1C=C(C)CCC1)O2)C(C)=CC(C)(C)N3 (centres undefined)	980	15	7	
C=CCC1Oc2cccc(OC)c2-c2ccc3c(c21)C(C)=CC(C)(C)N3 (stereo in doubt; 4a) [AL-43]		33	13	
COc1cccc2c1-c1ccc3c(c1C(CC=C(F)F)O2)C(C)=CC(C)(C)N3 (centres undefined)	2300	76	20	
COc1cccc2c1-c1ccc3c(c1C(C1C=CCC1)O2)C(C)=CC(C)(C)N3 (centres undefined)	2200			
COc1cccc2c1-c1ccc3c(c1C(C1C=CCCC1)O2)C(C)=CC(C)(C)N3 (centres undefined)	2400	13	21	
COc1c(O)ccc2c1-c1ccc3c(c1[C@H]([C@@H]1C=C(C)CCC1)O2)C(C)=CC(C)(C)N3	11.4			Efficacy [11]: 260%; IC50 (Progesterone receptor): 7.1 nM
COC(=O)/C=C/CC1Oc2cccc(OC)c2-c2ccc3c(c21)C(C)=CC(C)(C)N3 (centres undefined)	> 5000	220	87	
COc1cccc2c1-c1ccc3c(c1[C@@H]([C@@H]1C=C(C)CCC1)O2)C(C)=CC(C)(C)N3	> 5000	> 5000	> 5000	

SMILES	Activity [1] [nM]	IC50 (Glucocorticoid receptor [2]) [nM]	IC50 (Glucocorticoid receptor [3]) [nM]	also measured
COc1cccc2c1-c1ccc3c(c1C(CC=C(C)C)O2)C(C)=CC(C)(C)N3 (centres undefined)	1600	> 5000	23	
C/C=C/CC1Oc2cccc(OC)c2-c2ccc3c(c21)C(C)=CC(C)(C)N3 (centres undefined)	2100	150	38	
C/C=C\CC1Oc2cccc(OC)c2-c2ccc3c(c21)C(C)=CC(C)(C)N3 (centres undefined)	1200	39	23	
C=CCC1Oc2cccc(OC)c2-c2ccc3c(c21)C(C)=CC(C)(C)N3 (stereo in doubt; 4a)	1800			
COc1cccc2c1-c1ccc3c(c1C(CC=C1CCCC1)O2)C(C)=CC(C)(C)N3 (centres undefined)	> 5000	> 5000	217	
C=C(CO)CC1Oc2cccc(OC)c2-c2ccc3c(c21)C(C)=CC(C)(C)N3 (centres undefined)	> 5000	310	141	
C=CCC1Oc2cccc(OC)c2-c2ccc3c(c21)C(C)=CC(C)(C)N3 (stereo in doubt; (-)4a) [AL-43]		14	6.9	EC50 (Cell line [6]): 30 nM; Efficacy (Cell line [7]): 77%; EC50 (Cell line [9]): 160 nM; EC50 (Cell line [10]): 37 nM; EC50 (Cell line [12]): 40 nM; Efficacy (Cell line [13]): 71%; Efficacy (Cell line [14]): 83%; Efficacy (Cell line [15]): 82%
C[C@]12C=CC(=O)C=C1CC[C@@H]1[C@@H]2[C@@H](O)C[C@@]2(C)[C@H]1CC[C@]2(O)C(=O)CO [PREDNISOLONE]	> 5000			EC50 (Cell line [4]): 2 nM; Efficacy (Cell line [5]): 94%; EC50 (Cell line [6]): 3.6 nM; Efficacy (Cell line [7]): 98%; Efficacy (Cell line [8]): 100%; EC50 (Cell line [9]): 45 nM; EC50 (Cell line [10]): 0.4 nM; EC50 (Cell line [12]): 48 nM; Efficacy (Cell line [13]): 95%; EC50 (Cell line [16]): 32 nM; Efficacy (Cell line [14]): 98%; Efficacy (Cell line [15]): 96%
C=CC(C)(C)C1Oc2cccc(OC)c2-c2ccc3c(c21)C(C)=CC(C)(C)N3 (centres undefined)	> 5000	> 5000	> 5000	
C=CC(C)C1Oc2cccc(OC)c2-c2ccc3c(c21)C(C)=CC(C)(C)N3 (centres undefined)	> 5000	110	40	
C=C(CC1Oc2cccc(OC)c2-c2ccc3c(c21)C(C)=CC(C)(C)N3)C(=O)OC (centres undefined)	> 5000	> 5000	> 5000	
CC/C=C\CC1Oc2cccc(OC)c2-c2ccc3c(c21)C(C)=CC(C)(C)N3 (centres undefined)	> 5000	89	88	
C=C1CCCCC1C1Oc2cccc(OC)c2-c2ccc3c(c21)C(C)=CC(C)(C)N3 (centres undefined)	> 5000	> 5000	320	
C=CCC1Oc2cccc(OC)c2-c2ccc3c(c21)C(C)=CC(C)(C)N3 (stereo in doubt; (-)4a)	1300			
C=C(COC(C)=O)CC1Oc2cccc(OC)c2-c2ccc3c(c21)C(C)=CC(C)(C)N3 (centres undefined)	> 5000	310	141	
COc1c(O)ccc2c1-c1ccc3c(c1[C@H]([C@H]1C=C(C)CCC1)O2)C(C)=CC(C)(C)N3	52			Efficacy [11]: 190%; IC50 (Progesterone receptor): 210 nM
